This is a sample that favours compounds with a hit; in the whole collection about 2% have one here.
CSN deneddyl inh = inhibitors of human CSN-mediated cullin deneddylation | Q92905 | Purified CSN, SCF-Nedd8-OG deneddylation, fluorescence polarization | inhibition, % at 12.5 µM | actives 0.38% (n = 360,000) | AID 651999;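 active = pattern-corrected inhibition above about 35%, with an unprinted fluorescence ratio check between 0.5 and 1.5, limit read from the data, passing the limit was not always enough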;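 note: 0% = enzyme with substrate and 100% = substrate without enzyme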
Target sequence (Q92905 whole entry, looked up, one chain of several): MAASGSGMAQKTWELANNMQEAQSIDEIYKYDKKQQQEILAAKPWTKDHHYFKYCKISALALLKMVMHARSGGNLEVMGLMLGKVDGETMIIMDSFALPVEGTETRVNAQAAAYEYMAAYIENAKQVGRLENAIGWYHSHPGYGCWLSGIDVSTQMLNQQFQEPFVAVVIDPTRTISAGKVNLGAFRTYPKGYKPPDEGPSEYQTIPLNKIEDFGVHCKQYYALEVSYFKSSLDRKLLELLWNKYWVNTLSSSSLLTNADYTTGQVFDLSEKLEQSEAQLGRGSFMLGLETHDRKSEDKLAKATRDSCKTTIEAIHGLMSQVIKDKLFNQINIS
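Test system: Human Csn5 produced in HEK293T cells | Compound: 12.5 µM single point | Times: 90 min, room temperature | Signal: Fluorescence polarization readout | Read-out basis: % inhibition of substrate cleavage by Csn5 | Controls: no-enzyme wells high, enzyme-with-substrate wells low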
LMPTP block = LMPTP (human) inhibition. P24666. recombinant LMPTP-A, OMFP fluorogenic substrate, fluorescence intensity. inhibition, % at 20 µM. actives 0.22% (n = 360,000);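 active = compounds that cut the enzyme signal by at least half of the control window in the single-dose screen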;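 note: plate controls were DMSO wells with enzyme plus substrate for no effect and substrate without enzyme for full effect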
Target sequence (P24666 whole entry, looked up): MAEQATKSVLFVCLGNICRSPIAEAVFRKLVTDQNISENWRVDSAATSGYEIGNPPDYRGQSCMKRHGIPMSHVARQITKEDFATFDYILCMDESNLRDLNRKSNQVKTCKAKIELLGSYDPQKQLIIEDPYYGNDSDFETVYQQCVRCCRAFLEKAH
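test system = LMPTP-A | amount = 0.625 nM LMPTP-A final | reagent = fluorogenic phosphatase substrate OMFP at 400 µM final | incubation = 50 min at room temperature | benchmarks = no-enzyme low control, uninhibited high control | medium = Bis-Tris pH 6.0, DTT, detergent | signal = fluorescence intensity of OMFP turnover product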
SUMO1 PPI mod = SUMO1-SIM interaction modulation. SUMO1 binding to a labelled peptide, TR-FRET, 1 h. P63165. inhibition, % at 20 µM. actives 0.33% (n = 360,000); in the data active = inhibition above about 37%
DNMT1 inh = inhibitors of human DNMT1. P26358. DNMT1 molecular beacon, Hinp1I cleavage, fluorescence. inhibition (reported as % activation of signal), % at 10 µM. actives 0.83% (n = 360,000). AID 588458; in the data active = inhibition above about 50%
STEP block = inhibitors of human striatal-enriched phosphatase STEP. recombinant STEP, OMFP fluorogenic substrate, fluorescence. P54829. inhibition, % at 20 µM. actives 0.25% (n = 360,000);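 active = inhibition at 20 µM, scaled per plate between control wells, above about 37%, limit read from the data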;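 note: 0% = DMSO with enzyme and substrate and 100% = substrate only without enzyme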
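System: STEP (striatal-enriched tyrosine phosphatase) enzyme, cell-free; medium: Bis-Tris pH 6.0 buffer with DTT, detergent; dosing: 20 µM, 1% DMSO; times: reaction 20 min, ambient temperature; detection: fluorescence, 480/540 nm; read-out basis: normalized % inhibition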
Scp1 inh = inhibitors of human Scp-1 phosphatase; inhibition, % at 20 µM; Q9GZU7; actives 0.88% (n = 340,000); Recombinant Scp1, phosphopeptide, malachite green phosphate absorbance;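 active = inhibition above about 50% at 20 µM, limit read from the data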;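 note: plate controls were DMSO wells with enzyme for no effect and wells lacking enzyme for full effect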
Target sequence (Q9GZU7 76-261 limits assumed): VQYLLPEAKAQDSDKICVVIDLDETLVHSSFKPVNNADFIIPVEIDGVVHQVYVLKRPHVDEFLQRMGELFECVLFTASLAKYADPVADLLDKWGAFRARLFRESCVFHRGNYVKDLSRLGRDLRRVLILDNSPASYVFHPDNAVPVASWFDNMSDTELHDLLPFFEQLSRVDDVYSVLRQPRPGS
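Test system: SCP-1 catalytic domain; Buffer or medium: Acidic Tris acetate buffer with magnesium and detergent; Also added: Phosphorylated 17-residue peptide substrate; Compound: single 20 µM dose, 1% DMSO; Schedule: enzyme reaction 45 min at room temperature, colour 5 min, stabilisation 30 min; Signal: Phosphate-binding colour reagent, absorbance read at 630 nm.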
Scp1 confirm = confirmation of human Scp-1 phosphatase inhibitors; actives 61% (n = 2,500); shares compounds with Scp1 inh; recombinant SCP-1 catalytic domain, phosphate release, malachite green absorbance; inhibition, % at 20 µM;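 note: plate controls were DMSO with enzyme for no effect and buffer wells lacking enzyme for full effect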
Scp-1 MG ctr = counter-screen for Scp-1 inhibitors: colorimetric interference; apparent inhibition (interference), % at 20 µM; 2,500 tested, under 10 active; AID 540313; Colorimetric interference counterscreen, malachite green absorbance 630 nm; shares compounds with Scp1 inh;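 note: compounds added after enzyme reaction finished so only phosphate colour detection is probed; plate controls were DMSO wells with completed Scp-1 reaction for no effect and substrate wells lacking enzyme for full effect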
Scp-1 Tm shift = validation of human Scp-1 inhibitors by thermal shift binding; shares compounds with Scp1 inh; Recombinant SCP1, Sypro Orange thermal shift Tm; thermal shift relative to vanadate control, % at 40 µM; actives 25% (n = 1,500);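 active = substances whose mean melting-temperature shift, as a percentage of the reference inhibitor's shift, reaches about 5.3%, limit read from the data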;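 note: 0% = Tm of DMSO wells and 100% = Tm with sodium orthovanadate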
The depositor's hits bear a star.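 Rule for the calls, unless noted: active = inhibition of at least 30% at 20 µM; inactive = the rest.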

For CC1CCN(C(=O)c2cc3c(=O)n4ccccc4nc3s2)CC1 the results were CSN deneddyl inh 8, LMPTP block 0, SUMO1 PPI mod -34, DNMT1 inh 1, STEP block 1 and Scp1 inh -1.
`COc1cccc(NC(=O)C2CCCN(S(=O)(=O)c3cccc4cccnc34)C2)c1` (stereo not drawn) gave CSN deneddyl inh -1, LMPTP block -1, SUMO1 PPI mod -1, DNMT1 inh -2, STEP block 2, Scp1 inh 86*, Scp1 confirm 5 and Scp-1 MG ctr -1.
For NCC(=O)Nc1ccc(Cl)cc1C(=O)c1ccc[nH]1 the results were CSN deneddyl inh 5, LMPTP block 2, SUMO1 PPI mod 1, DNMT1 inh 2, STEP block -2 and Scp1 inh -4.
COc1ccc(S(=O)(=O)N(C)C[C@H]2Oc3ccc(NC(=O)c4ccncc4)cc3C(=O)N([C@H](C)CO)C[C@@H]2C)cc1 was read as CSN deneddyl inh -6, LMPTP block 1, SUMO1 PPI mod 2, DNMT1 inh 5, STEP block 1, Scp1 inh 74*, Scp1 confirm 3 and Scp-1 MG ctr -13.
Screening Cc1cc(C)c(NC(=O)CNC(=O)c2ccc3ncsc3c2)c(C)c1 returned CSN deneddyl inh -5, LMPTP block -1, SUMO1 PPI mod -1, DNMT1 inh -5, STEP block -1 and Scp1 inh -2.
Screening COc1ccc2nc(COC(=O)c3cccs3)c(C(C)=O)[n+]([O-])c2c1 returned CSN deneddyl inh -6, LMPTP block 0, SUMO1 PPI mod -26, DNMT1 inh -3, STEP block -1, Scp1 inh 103*, Scp1 confirm 1 and Scp-1 MG ctr -16.
`O=C(Nc1cccc(Cl)c1)Nc1nnc([C@H]2C[C@H](O)[C@@H](CO)O2)s1` gave CSN deneddyl inh 4, LMPTP block -1, SUMO1 PPI mod 5, DNMT1 inh 3 and STEP block -3.
O=C(O)c1ccccc1C=NNc1ccccn1 was read as CSN deneddyl inh -3, LMPTP block -1, SUMO1 PPI mod -6, DNMT1 inh 5, STEP block -3 and Scp1 inh 5.
Screening COC(=O)c1sc2nc(-c3ccco3)ccc2c1N returned CSN deneddyl inh 4, LMPTP block 4, SUMO1 PPI mod 11, DNMT1 inh -2, STEP block 16 and Scp1 inh -4.
CC(C)OC(=O)C1C2C=CC3(CN(Cc4cccs4)C(=O)C13)O2 (stereo not drawn) was read as CSN deneddyl inh -3, LMPTP block -1, SUMO1 PPI mod -3, DNMT1 inh 1, STEP block -1, Scp1 inh 68*, Scp1 confirm -12 and Scp-1 MG ctr -10.
`COc1ccc(C(=O)Nc2ccccc2C(=O)Nc2cc(C)ccn2)cc1` gave CSN deneddyl inh -1, LMPTP block 1, SUMO1 PPI mod 2, DNMT1 inh -9, STEP block 10 and Scp1 inh 7.
Screening Cc1c(/C(O)=C2/C(=O)C(=O)N(CCN3CCOCC3)C2c2cccnc2)cnn1-c1ccccc1 (stereo not drawn) returned CSN deneddyl inh 3, LMPTP block -4, SUMO1 PPI mod -6, DNMT1 inh 0, STEP block -6 and Scp1 inh -3.
CC(Sc1ccc2c(c1)OCCO2)C(=O)Nc1ccc(N2CCOCC2)cc1 (stereo not drawn) was read as CSN deneddyl inh -2, LMPTP block 0, SUMO1 PPI mod 5, DNMT1 inh -3, STEP block -2 and Scp1 inh -4.
For Cc1cccc(C)c1NC(=O)CN(C)C(=O)c1cccc(-n2cccc2)c1 the results were CSN deneddyl inh 6, LMPTP block 4, SUMO1 PPI mod 3, DNMT1 inh 19, STEP block -1, Scp1 inh 68*, Scp1 confirm 46*, Scp-1 MG ctr -11 and Scp-1 Tm shift 2.
`Cc1ccc(SCC(=O)Nc2ccc(S(N)(=O)=O)cc2)cc1` gave CSN deneddyl inh -16, LMPTP block -1, SUMO1 PPI mod -2, DNMT1 inh 0, STEP block -2 and Scp1 inh -6.
CCOc1ccc(N(CC(=O)Nc2ccccc2OCC)S(=O)(=O)c2c(C)noc2C)cc1 was read as CSN deneddyl inh 3, LMPTP block 4, SUMO1 PPI mod 4, DNMT1 inh -5, STEP block -1 and Scp1 inh -20.
For CCOc1ccccc1NC(=O)C1=C(C)NC(=S)NC1c1cccs1 (stereo not drawn) the results were CSN deneddyl inh -3, LMPTP block -2, SUMO1 PPI mod 0, DNMT1 inh 3, STEP block 0, Scp1 inh 64*, Scp1 confirm -10 and Scp-1 MG ctr -11.
O=C(N/C=C/n1cnc2cc(C(F)(F)F)ccc21)c1ccccc1 was read as CSN deneddyl inh 1, LMPTP block -1, SUMO1 PPI mod 3, DNMT1 inh 1, STEP block 1 and Scp1 inh 1.
COc1ccc(N2CC(C(=O)Nc3ccc(S(=O)(=O)N4CCCC4)cc3)CC2=O)cc1 (stereo not drawn) was read as CSN deneddyl inh -3, LMPTP block 0, SUMO1 PPI mod 1, DNMT1 inh -5, STEP block -1, Scp1 inh 54*, Scp1 confirm -23 and Scp-1 MG ctr -20.
`CCOc1ccc(N2CC(C(=O)Nc3ccc(N4CCOCC4)cc3)CC2=O)cc1` (stereo not drawn) gave CSN deneddyl inh -1, LMPTP block -1, SUMO1 PPI mod -2, DNMT1 inh -2, STEP block -2, Scp1 inh -1, Scp1 confirm -2 and Scp-1 MG ctr -14.
`COc1cccc(OCCOc2ccc(/C=C3/SC(=S)NC3=O)cc2)c1` gave CSN deneddyl inh 7, LMPTP block 1, SUMO1 PPI mod -9, DNMT1 inh 42, STEP block 8, Scp1 inh 56*, Scp1 confirm 1 and Scp-1 MG ctr -15.

High-throughput results as filed in PubChem.
